Measured values pooled from the literature.
Lines come from different studies, so protocols differ.
GIPR: Gastric inhibitory polypeptide receptor (GIPR, Homo sapiens, UniProt P48546)
SLC22A11: Solute carrier family 22 member 11 (SLC22A11, Homo sapiens, UniProt Q9NSA0)

SMILES	target	assay	conditions	endpoint	result
c1cncc([C@@H]2CCCN2)c1	5-hydroxytryptamine receptor 3A (HTR3A, Homo sapiens, UniProt P46098)	ligand displacement, radioligand	50 µM	inhibition	-3.09%
CC(C)CC(=O)OC[C@H]1O[C@@](C#N)(c2ccc3c(N)ncnn23)[C@H](O)[C@@H]1O	Alpha-2A adrenergic receptor (ADRA2A, Homo sapiens, UniProt P08913)	cell-free assay	20 µM	inhibition	6%
CN1CCC[C@H]1c1cccnc1	Delta-type opioid receptor (OPRD1, Homo sapiens, UniProt P41143)	ligand displacement	50 µM	inhibition	-7.8%
CC[C@H](C)[C@H](NC(=O)[C@H](CO)NC(=O)[C@H](Cc1ccc(O)cc1)NC(=O)[C@H](CC(=O)O)NC(=O)[C@H](CO)NC(=O)[C@@H](NC(=O)[C@H](Cc1ccccc1)NC(=O)[C@@H](NC(=O)CNC(=O)[C@H](CCC(=O)O)NC(=O)CCNC(=O)C1(c2ccc(Cl)cc2)CCOCC1)[C@@H](C)O)[C@@H](C)CC)C(=O)N[C@@H](C)C(=O)N[C@@H](CCSC)C(=O)N[C@@H](CC(=O)O)C(=O)N[C@@H](CCCCN)C(=O)N[C@H](C(=O)N[C@@H](Cc1c[nH]cn1)C(=O)N[C@@H](CCC(N)=O)C(=O)N[C@@H](CCC(N)=O)C(=O)N[C@@H](CC(=O)O)C(=O)N[C@@H](Cc1ccccc1)C(=O)N[C@H](C(=O)N[C@@H](CC(N)=O)C(=O)N[C@@H](Cc1c[nH]c2ccccc12)C(=O)N[C@@H](CC(C)C)C(=O)N[C@@H](CC(C)C)C(=O)N[C@@H](C)C(=O)N[C@@H](CCC(N)=O)C(=O)NCC(=O)N1CCC[C@H]1C(=O)N[C@@H](CO)C(=O)N[C@@H](CO)C(=O)NCC(=O)N[C@@H](C)C(=O)N1CCC[C@H]1C(=O)N1CCC[C@H]1C(=O)N1CCC[C@H]1C(=O)N[C@@H](CO)C(=O)N[C@@H](CCCCN)C(N)=O)C(C)C)[C@@H](C)CC	GIPR	β-arrestin recruitment, agonist	–	Emax	14%
Cn1c(=O)c2[nH]cnc2n(C)c1=O	SLC22A11	transporter uptake, inhibitor	25 µM	inhibition	81.6%
CC[C@H](C)[C@H](NC(=O)[C@H](CO)NC(=O)[C@H](Cc1ccc(O)cc1)NC(=O)[C@H](CC(=O)O)NC(=O)[C@H](CO)NC(=O)[C@@H](NC(=O)[C@H](Cc1ccccc1)NC(=O)[C@@H](NC(=O)CNC(=O)[C@H](CCC(=O)O)NC(=O)[C@@H](C)NC(=O)[C@@H](N)Cc1ccc(O)cc1)[C@@H](C)O)[C@@H](C)CC)C(=O)N[C@@H](C)C(=O)N[C@@H](CCSC)C(=O)N[C@@H](CC(=O)O)C(=O)N[C@@H](CCCCN)C(=O)N[C@H](C(=O)N[C@@H](Cc1c[nH]cn1)C(=O)N[C@@H](CCC(N)=O)C(=O)N[C@@H](CCC(N)=O)C(=O)N[C@@H](CC(=O)O)C(=O)N[C@@H](Cc1ccccc1)C(=O)N[C@H](C(=O)N[C@@H](CC(N)=O)C(=O)N[C@@H](Cc1c[nH]c2ccccc12)C(=O)N[C@@H](CC(C)C)C(=O)N[C@@H](CC(C)C)C(=O)N[C@@H](C)C(=O)N[C@@H](CCC(N)=O)C(=O)NCC(=O)N1CCC[C@H]1C(=O)N[C@@H](CO)C(=O)N[C@@H](CO)C(=O)NCC(=O)N[C@@H](C)C(=O)N1CCC[C@H]1C(=O)N1CCC[C@H]1C(=O)N1CCC[C@H]1C(=O)N[C@@H](CO)C(=O)N[C@@H](CCCCN)C(N)=O)C(C)C)[C@@H](C)CC	GIPR	β-arrestin recruitment, agonist	–	Emax	103%
[2H]c1c([2H])c([C@]2([2H])CCCN2C(=O)C(C)(C)Oc2ccc3cn[nH]c3c2)c([2H])c([2H])c1C([2H])([2H])[2H]	Receptor tyrosine-protein kinase erbB-2 (ERBB2, Homo sapiens, UniProt P04626)	binding, competition with immobilised ligand	1 µM	remaining binding	83%
CCCCCCCCCc1ccc(OCCOCCOCCOCCOCCOCCOCCOCCOCCO)cc1	SLC22A11	transporter uptake, inhibitor	25 µM	inhibition	79.9%
